Measured values reported in ChEMBL document CHEMBL1133007, “Synthesis and in vitro evaluation of novel morpholinyl- and methylpiperazinylacyloxyalkyl prodrugs of 2-(6-methoxy-2-naphthyl)propionic acid (Naproxen) for topical drug delivery” (J Med Chem, 2000).
≈ marks a conversion by molar mass, not a printed value.

Tests used:
[1] = Evaluated for 50% hydrolysis rate in phosphate buffer at 5.0 at 37 degrees C; assay type: ADME; conditions: pH 5
Summary of the method: (§1)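 Chemical stability in phosphate buffer (0.16 M, ionic strength 0.5) at pH 7.4 or 5.0, in a 37 °C thermostatted water bath. Samples were taken at intervals and analysed by HPLC for remaining prodrug. Pseudo-first-order t1/2 was calculated from the slope of the linear part of log remaining prodrug vs time.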

[2] = Evaluated for the apparent partition coefficient between 1-octanol and phosphate buffer at pH 5.0.; assay type: physicochemical; conditions: 1-octanol/phosphate buffer
Summary of the method: (§2)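 Shake-flask log Papp at room temperature. Compound in phosphate buffer (pH 5.0 or 7.4) was shaken with buffer-saturated 1-octanol for 30 min (pH 5.0) or 15 min (pH 7.4), and phases were separated by centrifugation. Buffer-phase concentration was measured by HPLC before and after partitioning.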

[3] = Evaluated for 50% hydrolysis rate in 80% human serum at a pH of 7.4; assay type: ADME; conditions: pH 7.4
Summary of the method: (§3)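 Human serum diluted to 80% with 0.16 M phosphate buffer pH 7.4, 37 °C. Prodrug dissolved in buffer, then preheated serum added. Aliquots were quenched in ethanol and centrifuged, and the supernatant was analysed by HPLC for remaining prodrug and released naproxen. Pseudo-first-order t1/2 came from the slope of log remaining prodrug vs time. f50% is the time at which 50% of total naproxen formed. Mean of n = 2.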

Homo sapiens [4] = species: Homo sapiens; assay: Evaluated for the Steady-state fluxes (Jss) for delivery of total Naproxen species through excised human skin in Vitro in Isotonic phosphate buffer (0.05 M) at pH 7.4; assay type: ADME
Summary of the method: (§4)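 Excised postmortem human skin, epidermis heat-separated (60 °C water, 2 min), dried, frozen, then rehydrated and mounted in Franz-type diffusion cells (area 0.71 cm2). Donor was a saturated suspension in 0.05 M phosphate buffer at the stated pH. Receptor was isotonic 0.05 M phosphate pH 7.4, stirred at 37 °C and sampled at intervals. Total naproxen, intermediate and prodrug were measured by HPLC. Jss is the steady-state slope per area; mean ± SE, n = 3-12.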

Homo sapiens [5] = species: Homo sapiens; assay: Evaluated for the Steady-state fluxes (Jss) for delivery of total Naproxen species through excised human skin in Vitro in Isotonic phosphate buffer (0.05 M) at pH 5.0; assay type: ADME; summary of the method: as §4
[6] = Evaluated for the solubility in aqueous solution at pH 7.4; assay type: ADME
Summary of the method: (§5)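 Excess compound was stirred in 0.16 M phosphate buffer at room temperature, 60 min at pH 5.0 or 30 min at pH 7.4, with pH held constant. The mixture was filtered (0.45 µm) and the filtrate quantified by reversed-phase HPLC.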

[7] = Evaluated for 50% hydrolysis rate in phosphate buffer at pH 7.4 at 37 degrees C; assay type: ADME; summary of the method: as §1
[8] = Evaluated for the solubility in aqueous solution at pH 5.0; assay type: ADME; summary of the method: as §5
[9] = Evaluated for the time by which 50% of total naproxen is formed in 80% human serum at a pH of 7.4; assay type: ADME; conditions: pH 7.4; summary of the method: as §3
[10] = Evaluated for the apparent partition coefficient between 1-octanol and phosphate buffer at pH 7.4; assay type: physicochemical; conditions: 1-octanol/phosphate buffer; summary of the method: as §2
Homo sapiens [11] = species: Homo sapiens; assay: Evaluated for the Steady-state fluxes (Jss) for delivery of total Naproxen species through excised human skin in vitro in Isotonic phosphate buffer (0.05 M) at pH 5.0; assay type: ADME; summary of the method: as §4
Homo sapiens [12] = species: Homo sapiens; assay: Evaluated for the Steady-state fluxes (Jss) for delivery of total Naproxen species through excised human skin in vitro in isotonic phosphate buffer (0.05 M) at pH 7.4; assay type: ADME; summary of the method: as §4
Homo sapiens [13] = species: Homo sapiens; assay: Evaluated for the Steady-state fluxes (Jss) for delivery of total Naproxen species through excised human skin in vitro in isotonic phosphate buffer (0.05 M) at pH 5.0; assay type: ADME; summary of the method: as §4
[14] = Evaluated for the hydrolysis rate in 80% human serum (mean; n=2) at a pH of 7.4; assay type: ADME; conditions: pH 7.4; summary of the method: as §3
[15] = Evaluated for the hydrolysis rate in phosphate buffer at pH 7.4 at 37 degrees Centigrade; assay type: ADME; summary of the method: as §1
[16] = Evaluated for the hydrolysis rate in phosphate buffer at 5.0 at 37 degrees Centigrade.; assay type: ADME; conditions: pH 5; summary of the method: as §1

half-life [1] | logD [2] | half-life [3] | Jss (Homo sapiens [4]) | Jss (Homo sapiens [5]) | solubility [6] | half-life [7] | solubility [8] | 50% naproxen formed [9] | logD [10] | Jss (Homo sapiens [11]) | Jss (Homo sapiens [12]) | Jss (Homo sapiens [13]) | half-life [14] | half-life [15] | half-life [16] | Structure (SMILES)
893 h | 1.41 | 0.0167 h | 13.2 nM hr-1 cm**-2 |  | 50 mM (≈ 23500 µg/mL) | 48 h | 61 mM (≈ 28700 µg/mL) | 3 min | 2.69 | 1.2 nM hr-1 cm**-2 |  |  |  |  |  | COc1ccc2cc(C(C)C(=O)OCCCCOC(=O)CCCN3CCN(C)CC3)ccc2c1 (configuration not stated)
 | 1.2 |  |  |  | 432 mM (≈ 197000 µg/mL) |  | 142 mM (≈ 64700 µg/mL) | 5 min | 3.04 |  | 7.7 nM hr-1 cm**-2 | 0.6 nM hr-1 cm**-2 | 4 min | 16.8 h | 432 h | COc1ccc2cc(C(C)C(=O)OCCCCOC(=O)CCN3CCN(C)CC3)ccc2c1 (configuration not stated)
1920 h | 0.94 | 0.05 h | 7.2 nM hr-1 cm**-2 | 0.2 nM hr-1 cm**-2 | 8.8 mM (≈ 3890 µg/mL) | 182 h | 16.2 mM (≈ 7170 µg/mL) | 7 min | 1.3 |  |  |  |  |  |  | COc1ccc2cc(C(C)C(=O)OCCCCOC(=O)CN3CCN(C)CC3)ccc2c1 (configuration not stated)

Continued, molecule first:

Structure (SMILES) | half-life [1] | logD [2] | half-life [3] | Jss (Homo sapiens [4]) | Jss (Homo sapiens [5]) | solubility [6] | half-life [7] | solubility [8] | 50% naproxen formed [9] | logD [10] | Jss (Homo sapiens [11]) | Jss (Homo sapiens [12]) | Jss (Homo sapiens [13]) | half-life [14] | half-life [15] | half-life [16]
COc1ccc2cc(C(C)C(=O)OCCOC(=O)CN3CCN(C)CC3)ccc2c1 (configuration not stated) | 1600 h | 0.43 | 0.433 h | 24.6 nM hr-1 cm**-2 | 2.2 nM hr-1 cm**-2 | 4.1 mM (≈ 1700 µg/mL) | 57.6 h | 5.3 mM (≈ 2200 µg/mL) | 22 min | 1.16 |  |  |  |  |  | 
COc1ccc2cc(C(C)C(=O)OCCCCOC(=O)CN3CCOCC3)ccc2c1 (configuration not stated) |  |  | 0.217 h |  |  |  |  |  | 11 min |  |  |  |  |  |  | 
COc1ccc2cc(C(C)C(=O)OCCOC(=O)CN3CCOCC3)ccc2c1 (configuration not stated) | 161 h | 2.62 | 0.333 h |  |  | 0.07 mM (≈ 28.1 µg/mL) | 33.6 h | 0.05 mM (≈ 20.1 µg/mL) | 25 min | 2.14 |  | 0.7 nM hr-1 cm**-2 | 0.6 nM hr-1 cm**-2 |  |  | 
